Experimental data as given in ChEMBL document CHEMBL5096226, “Structure-Activity Relationship Study of Momordica Saponin II Derivatives as Vaccine Adjuvants” (J Med Chem, 2022).
Activity calls are given as the source filed them.

Key:
Format in all cases: functional, organism-based
[1] = test system: Mus musculus; assay: Immuno-adjuvant activity in BALB/c mouse assessed as increase in anti-OVA IgG antibody in serum at 20 ug, sc administered on day 0, 14 and 28 and measured at 2, 4 and 6 weeks in presence of chicken egg ovalbumin by ELISA; settings: dose 20.0 µg, time 2-6 weeks
Summary of the method: (§1)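 Female BALB/c mice (8–10 wk, six per group) immunized s.c. with OVA 20 μg ± adjuvant on days 0, 14, 28. Tail-vein serum taken before each dose and 2 wk after the last. ELISA on OVA-coated (0.1 μg/mL) plates in borate saline pH 8.2. Twofold serum dilutions in duplicate, overnight at 4 °C. HRP anti-mouse IgG/subclass applied 4 h, OPD substrate, read at 490 nm. Concentrations from reference-serum standard curves (4-parameter fit).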

[2] = test system: Mus musculus; assay: Immuno-adjuvant activity in BALB/c mouse assessed as increase in IL-4 expressing CD4+ effector T cells in spleen at 20 ug, sc administered on day 0, 14 and 28 and measured at week 6 post immunization by flow cytometry analysis; settings: T-cell, dose 20.0 µg, time 6.0 weeks
Summary of the method: (§2)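 Female BALB/c mice (8–10 wk, six per group) given OVA 20 μg s.c. with adjuvant on days 0, 14, 28; spleens taken at week 6. Splenocytes stained with viability dye, Fc-blocked, surface-stained 30 min. For intracellular cytokines, cells stimulated 5 h with leukocyte activation cocktail plus GolgiPlug, then fixed/permeabilized. IL-21 detected with IL-21R Fc chimera. All steps at 4 °C. Read as MFI, mean ± SEM.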

[3] = test system: Mus musculus; assay: Immuno-adjuvant activity in BALB/c mouse assessed as increase in CD19+ B cells in spleen at 20 ug, sc administered on day 0, 14 and 28 and measured at week 6 post immunization by flow cytometry analysis; settings: dose 20.0 µg, time 6.0 weeks
Summary of the method: (§3)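 Female BALB/c mice (8–10 wk, six per group), OVA 20 μg s.c. plus adjuvant on days 0, 14, 28; spleens collected week 6. Single-cell splenocyte suspensions stained and analysed by flow cytometry. TFH gated PD-1+Bcl6+Foxp3−CD4+CD3+, TFR PD-1+Bcl6+Foxp3+CD4+CD3+, dark zone GC B cells CXCR4hiCD86loFas+GL-7+CD19+. Steps at 4 °C. Mean ± SEM; unpaired t tests.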

[4] = test system: Mus musculus; assay: Immuno-adjuvant activity in BALB/c mouse assessed as increase in ratio of TFH to TFR cells at 20 ug, sc administered on day 0, 14 and 28 and measured at week 6 post immunization by flow cytometry analysis; settings: dose 20.0 µg, time 6.0 weeks; summary of the method: as §3
[5] = test system: Mus musculus; assay: Immuno-adjuvant activity in BALB/c mouse assessed as increase in dark zone B cells at 20 ug, sc administered on day 0, 14 and 28 and measured at week 6 post immunization by flow cytometry analysis; settings: dose 20.0 µg, time 6.0 weeks; summary of the method: as §3
[6] = test system: Mus musculus; assay: Immuno-adjuvant activity in BALB/c mouse Splenocyte assessed as increase in CD4+ T cells at 20 ug, sc administered on day 0, 14 and 28 and measured at week 6 post immunization by flow cytometry analysis; settings: dose 20.0 µg, time 6.0 weeks; summary of the method: as §2
[7] = test system: Mus musculus; assay: Immuno-adjuvant activity in BALB/c mouse assessed as increase in follicular helper T cells in spleen at 20 ug, sc administered on day 0, 14 and 28 and measured at week 6 post immunization by flow cytometry analysis; settings: T-cell, dose 20.0 µg, time 6.0 weeks; summary of the method: as §3
[8] = test system: Mus musculus; assay: Immuno-adjuvant activity in BALB/c mouse assessed as reduction in TFR cells in spleen at 20 ug, sc administered on day 0, 14 and 28 and measured at week 6 post immunization by flow cytometry analysis; settings: dose 20.0 µg, time 6.0 weeks; summary of the method: as §3
[9] = test system: Mus musculus; assay: Immuno-adjuvant activity in BALB/c mouse assessed as increase in anti-OVA IgG2a antibody in serum at 20 ug, sc administered on day 0, 14 and 28 and measured at 2 weeks in presence of chicken egg ovalbumin by ELISA; settings: dose 20.0 µg; summary of the method: as §1
[10] = test system: Mus musculus; assay: Immuno-adjuvant activity in BALB/c mouse assessed as increase in anti-OVA Ig2a antibody in serum at 20 ug, sc administered on day 0, 14 and 28 and measured at 4 and 6 weeks in presence of chicken egg ovalbumin by ELISA; settings: dose 20.0 µg, time 4-6 weeks; summary of the method: as §1
[11] = test system: Mus musculus; assay: Immuno-adjuvant activity in BALB/c mouse Splenocyte assessed as increase in CD8+ T cells at 20 ug, sc administered on day 0, 14 and 28 and measured at week 6 post immunization by flow cytometry analysis; settings: dose 20.0 µg, time 6.0 weeks; summary of the method: as §2
[12] = test system: Mus musculus; assay: Immuno-adjuvant activity in BALB/c mouse assessed as increase in IL-21 expressing CD4+ effector T cells in spleen at 20 ug, sc administered on day 0, 14 and 28 and measured at week 6 post immunization by flow cytometry analysis; settings: T-cell, dose 20.0 µg, time 6.0 weeks; summary of the method: as §2
[13] = test system: Mus musculus; assay: Immuno-adjuvant activity in BALB/c mouse assessed as increase in dark zone B cells at 100 ug, sc administered on day 0, 14 and 28 and measured at week 6 post immunization by flow cytometry analysis; settings: dose 100.0 µg, time 6.0 weeks; summary of the method: as §3
[14] = test system: Mus musculus; assay: Immuno-adjuvant activity in BALB/c mouse Splenocyte assessed as increase in CD4+ surface expression of PD-1 at 50 ug, sc administered on day 0, 14 and 28 and measured at week 6 post immunization by flow cytometry analysis; settings: dose 50.0 µg, time 6.0 weeks; summary of the method: as §2
[15] = test system: Mus musculus; assay: Immuno-adjuvant activity in BALB/c mouse assessed as increase in anti-OVA IgG1 antibody in serum at 100 ug, sc administered on day 0, 14 and 28 and measured at 4 weeks in presence of chicken egg ovalbumin by ELISA; settings: dose 100.0 µg; summary of the method: as §1
[16] = test system: Splenocyte; assay: Immuno-adjuvant activity in BALB/c mouse Splenocyte assessed as increase in CD4+ T cells at 100 ug, sc administered on day 0, 14 and 28 and measured at week 6 post immunization by flow cytometry analysis; settings: dose 100.0 µg, time 6.0 weeks; summary of the method: as §2
[17] = test system: Mus musculus; assay: Immuno-adjuvant activity in BALB/c mouse assessed as increase in IL-4 expressing CD4+ effector T cells in spleen at 100 ug, sc administered on day 0, 14 and 28 and measured at week 6 post immunization by flow cytometry analysis; settings: T-cell, dose 100.0 µg, time 6.0 weeks; summary of the method: as §2
[18] = test system: Mus musculus; assay: Immuno-adjuvant activity in BALB/c mouse assessed as increase in follicular helper T cells in spleen at 100 ug, sc administered on day 0, 14 and 28 and measured at week 6 post immunization by flow cytometry analysis; settings: T-cell, dose 100.0 µg, time 6.0 weeks; summary of the method: as §3
[19] = test system: Mus musculus; assay: Immuno-adjuvant activity in BALB/c mouse assessed as reduction in TFR cells in spleen at 100 ug, sc administered on day 0, 14 and 28 and measured at week 6 post immunization by flow cytometry analysis; settings: dose 100.0 µg, time 6.0 weeks; summary of the method: as §3
[20] = test system: Mus musculus; assay: Immuno-adjuvant activity in BALB/c mouse assessed as increase in ratio of TFH to TFR cells at 100 ug, sc administered on day 0, 14 and 28 and measured at week 6 post immunization by flow cytometry analysis; settings: dose 100.0 µg, time 6.0 weeks; summary of the method: as §3
[21] = test system: Mus musculus; assay: Immuno-adjuvant activity in BALB/c mouse assessed as increase in anti-OVA Ig2a antibody in serum at 100 ug, sc administered on day 0, 14 and 28 and measured at 4 and 6 weeks in presence of chicken egg ovalbumin by ELISA; settings: dose 100.0 µg, time 4-6 weeks; summary of the method: as §1
[22] = test system: Mus musculus; assay: Immuno-adjuvant activity in BALB/c mouse assessed as increase in CD19+ B cells in spleen at 100 ug, sc administered on day 0, 14 and 28 and measured at week 6 post immunization by flow cytometry analysis; settings: dose 100.0 µg, time 6.0 weeks; summary of the method: as §3
[23] = test system: Splenocyte; assay: Immuno-adjuvant activity in BALB/c mouse Splenocyte assessed as increase in CD8+ T cells at 100 ug, sc administered on day 0, 14 and 28 and measured at week 6 post immunization by flow cytometry analysis; settings: dose 100.0 µg, time 6.0 weeks; summary of the method: as §2
[24] = test system: Mus musculus; assay: Immuno-adjuvant activity in BALB/c mouse assessed as increase in IL-21 expressing CD4+ effector T cells in spleen at 100 ug, sc administered on day 0, 14 and 28 and measured at week 6 post immunization by flow cytometry analysis; settings: T-cell, dose 100.0 µg, time 6.0 weeks; summary of the method: as §2
[25] = test system: Mus musculus; assay: Immuno-adjuvant activity in BALB/c mouse assessed as increase in anti-OVA IgG antibody in serum at 50 ug, sc administered on day 0, 14 and 28 and measured at 2, 4 and 6 weeks in presence of chicken egg ovalbumin by ELISA; settings: dose 50.0 µg, time 2-6 weeks; summary of the method: as §1

Measured: Activity

CC[C@H](C)[C@H](C[C@H](O)CC(=O)O[C@@H]1[C@H](O)[C@@H](O[C@@H]2O[C@@H](C)[C@H](O[C@@H]3OC[C@@H](O)[C@H](O[C@@H]4OC[C@](O)(CO)[C@H]4O)[C@H]3O)[C@@H](O)[C@H]2O)[C@H](OC(=O)[C@]23CCC(C)(C)C[C@H]2C2=CC[C@@H]4[C@@]5(C)CC[C@H](O[C@@H]6O[C@H](C(=O)O)[C@@H](O)[C@H](O[C@@H]7OC[C@@H](O)[C@H](O)[C@H]7O)[C@H]6O[C@@H]6O[C@H](CO)[C@H](O)[C@H](O)[C@H]6O)[C@@](C)(C=O)[C@@H]5CC[C@@]4(C)[C@]2(C)C[C@H]3O)O[C@@H]1C)OC(=O)C[C@@H](O)C[C@H](O[C@@H]1O[C@@H](CO)[C@H](O)[C@H]1O)[C@@H](C)CC
active: [1] | [2] | [3] | [4] | [5] | [6] | [7] | [8] | [9] | [10] | [11] | [12]

C[C@@H]1O[C@@H](O[C@H]2[C@H](O)[C@@H](C(=O)NCCCCCCCCCCC(=O)OCc3ccccc3)O[C@@H](O[C@H]3CC[C@]4(C)[C@H]5CC=C6[C@@H]7CC(C)(C)CC[C@]7(C(=O)O[C@@H]7O[C@H](C)[C@H](O)[C@H](O)[C@H]7O[C@@H]7O[C@@H](C)[C@H](O[C@@H]8OC[C@@H](O)[C@H](O)[C@H]8O)[C@@H](O[C@@H]8O[C@H](CO)[C@@H](O)[C@H](O[C@@H]9OC[C@@H](O)[C@H](O)[C@H]9O)[C@H]8O)[C@H]7O)[C@H](O)C[C@@]6(C)[C@]5(C)CC[C@H]4[C@]3(C)C=O)[C@@H]2O[C@@H]2O[C@H](CO)[C@H](O)[C@H](O)[C@H]2O)[C@H](O)[C@H](O)[C@H]1O
active: [13] | [14] | [15] | [16] | [17] | [18] | [19] | [20] | [21] | [22] | [23] | [24] | [25]
